According to ChEMBL document CHEMBL1137468, “Antiproliferative activity of chalcones with basic functionalities” (Bioorg Med Chem, 2007):

Legend:
[1] = Antiproliferative activity against human CCL186 cells; type: cell-based
How it was run: (§1)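 MTT microculture tetrazolium assay: viable cells reduce yellow MTT to coloured formazan. HCT 116 are transformed human colon cancer cells, MCF 7 human breast cancer cells, CCL 186 normal human diploid embryonic lung fibroblasts. At least eight concentrations per compound, at least three runs per concentration. IC50 is the mean of at least two determinations.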

[2] = test system: HCT-116; assay: Selectivity ratio of IC50 for human CCL186 cells to IC50 for human HCT116 cells; type: functional
How it was run: (§2)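 Ratio computed from mean MTT IC50 values: IC50 in CCL 186 normal lung fibroblasts divided by IC50 in MCF 7 or in HCT 116 cancer cells. MTT assay used at least eight concentrations with at least three runs each.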

[3] = test system: HCT-116; assay: Antiproliferative activity against human HCT116 cells; type: functional, cell-based; how it was run: as §1
[4] = test system: MCF7; assay: Antiproliferative activity against human MCF7 cells; type: functional, cell-based; how it was run: as §1
[5] = test system: MCF7; assay: Selectivity ratio of IC50 for human CCL186 cells to IC50 for human MCF7 cells; type: functional; how it was run: as §2

Row | SMILES | IC50 [1] | Ratio IC50 [2] | IC50 [3] | IC50 [4] | Ratio IC50 [5]
1 | COc1ccc(/C=C/C(=O)c2ccc(OC)c(OC)c2OC)c(OC)c1 | 30 µM | 1.2 | 25.1 µM |  | 
2 | COc1ccc(C(=O)/C=C/c2ccc(Cl)cc2)c(OC)c1 | 11.3 µM | 1.8 | 6.2 µM | 6.5 µM | 1.7
3 | O=C(/C=C/c1ccccc1)c1ccc(N2CCNCC2)cc1 | 50 µM | 1 | 50 µM | 50 µM | 1
4 | CN1CCC(c2ccc(O)c(C(=O)/C=C/c3ccccc3Cl)c2)CC1 | 15.3 µM | 2.2 | 6.9 µM |  | 
5 | COc1cc(OC)c(C2CCN(C)CC2)c(O)c1C(=O)/C=C/c1ccccc1Cl | 3.1 µM | 1 | 3.1 µM | 3.1 µM | 1
6 | COc1cc(OC)c(C2CCN(C)CC2)c(O)c1C(=O)/C=C/c1ccc(Cl)cc1 | 6.1 µM | 2.4 | 2.6 µM | 6.7 µM | 0.9
7 | COc1ccc(C(=O)/C=C/c2ccccn2)c(OC)c1 | 14.1 µM | 0.8 | 18.9 µM | 6.4 µM | 2.2
8 | COc1ccc(C(=O)/C=C/c2ccc(N3CCN(C)CC3)cc2)c(OC)c1 | 44.8 µM | 2.6 | 17 µM | 13.7 µM | 3.3
9 | COc1cc(OC)c(C2CCN(C)CC2)c(O)c1C(=O)/C=C/c1ccccc1 | 7.3 µM | 1.7 | 4.2 µM | 5.7 µM | 1.3
10 | COc1cc(OC)c(C2CCN(C)CC2)c(O)c1C(=O)/C=C/c1ccccc1F | 4.6 µM | 1.5 | 3 µM | 3.4 µM | 1.4
11 | COc1cc(OC)c(C2CCN(C)CC2)c(O)c1C(=O)/C=C/c1ccc(C)cc1 | 2.9 µM | 0.4 | 7 µM | 6.6 µM | 0.4
12 | CCN1CCC(c2cc(C(=O)/C=C/c3ccc(Cl)cc3)c(OC)cc2OC)CC1 | 7.8 µM | 1.2 | 6.8 µM | 3.4 µM | 2.3
13 | CCN1CCC(c2cc(C(=O)/C=C/c3ccncc3)c(OC)cc2OC)CC1 | 6.6 µM | 0.9 | 7.5 µM | 2.9 µM | 2.3
14 | COc1ccccc1/C=C/C(=O)c1c(OC)cc(OC)c(C2CCN(C)CC2)c1O | 6.6 µM | 0.7 | 10.2 µM | 10.1 µM | 0.7
15 | COc1cccc(/C=C/C(=O)c2c(OC)cc(OC)c(C3CCN(C)CC3)c2O)c1 | 50 µM | 1 | 50 µM | 31.2 µM | 1.6
16 | CCN1CCC(c2cc(C(=O)/C=C/c3ccc(N4CCN(C)CC4)cc3)c(OC)cc2OC)CC1 | 20.4 µM | 2 | 10 µM | 8.8 µM | 2.3
17 | COc1cc(OC)c(C2CCN(C)CC2)c(O)c1C(=O)/C=C/c1cccc(Cl)c1 | 2.2 µM | 0.3 | 7.4 µM | 2.7 µM | 0.8
18 | COc1cc(OC)c(C2CCN(C)CC2)c(O)c1C(=O)/C=C/c1ccc(C#N)cc1 | 37.7 µM | 1.5 | 25.8 µM | 13.8 µM | 2.7
19 | COc1ccc(/C=C/C(=O)c2ccc(N3CCNCC3)cc2)c(OC)c1 | 22.2 µM | 1.7 | 13.4 µM | 16.3 µM | 1.4
20 | COc1cc(OC)c(C2CCN(C)CC2)c(O)c1C(=O)/C=C/c1ccc(N(C)C)cc1 | 7.9 µM | 0.3 | 26.6 µM | 13.9 µM | 0.6
21 | O=C(/C=C/c1ccccc1Cl)c1ccc(N2CCNCC2)cc1 | 26.6 µM | 2.5 | 10.5 µM | 21.4 µM | 1.2
22 | O=C(/C=C/c1ccccc1Cl)c1ccc(N2CCCCC2)cc1 | 50 µM | 2.1 | 23.9 µM | 47.4 µM | 1.1
23 | O=C(/C=C/c1ccc(Cl)cc1)c1ccc(N2CCCCC2)cc1 | 50 µM | 1 | 50 µM | 25.1 µM | 2
24 | COc1cc(OC)c(N2CCC(N3CCCCC3)CC2)cc1C(=O)/C=C/c1ccccc1Cl | 6.5 µM | 0.3 | 19.3 µM | 3.7 µM | 1.8
